Measured values as given in ChEMBL document CHEMBL1142874, “Design and synthesis of anticonvulsants from a combined phthalimide-GABA-anilide and hydrazone pharmacophore” (Eur J Med Chem, 2007).
Activity calls are given as the source filed them. The rule behind the calls is not given here.

Experiments:
Mus musculus [1] = test: Anticonvulsant activity against intraperitoneal picrotoxin-induced seizure in Albino CF1 mouse at 100 mg/kg, ip after 4 hrs; format: functional, organism-based; set-up: dose 100 mg/kg
Method in brief: (§1)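 Mice received the test compound by intraperitoneal injection at 30, 100 or 300 mg/kg. They were then challenged with intraperitoneal picrotoxin and scored for anticonvulsant protection 0.5 h or 4 h after dosing. The value recorded is the lowest dose that protected half or more of the mice. A dash means no activity up to 300 mg/kg.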

Mus musculus [2] = test: Anticonvulsant activity against subcutaneous pentylenetetrazole-induced seizure in Albino CF1 mouse at 300 mg/kg, ip after 4 hrs; format: functional, organism-based; set-up: dose 300 mg/kg
Method in brief: (§2)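 Test compounds given i.p. to mice at 0.01 mL/g, at 30, 100 or 300 mg/kg. The seizure challenge followed at 0.5 h and at 4 h after dosing. The value recorded is the lowest dose that protected half or more of the mice. Where no activity was seen, the maximum dose given was 300 mg/kg.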

Mus musculus [3] = test: Neurotoxicity in Albino CF1 mouse at 300 mg/kg, ip after 0.5 hrs by Rotarod test; format: toxicity, organism-based; set-up: dose 300 mg/kg, route intraperitoneal; conditions: in vivo
Method in brief: (§3)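 Rotarod test in mice pre-trained to stay on the rod for two consecutive 90 s trials. Compounds given i.p. at 30, 100 or 300 mg/kg, with testing at 0.5 h and 4 h. Deficit was scored as failure to keep balance on the rod for 1 min in each of three trials. The value recorded is the lowest dose affecting half or more of the mice.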

Mus musculus [4] = test: Anticonvulsant activity in Albino CF1 mouse upto 300 mg/kg, ip in maximal electroshock seizure test; format: functional, organism-based; set-up: dose 300 mg/kg
Method in brief: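 Mice dosed i.p. (0.01 mL/g) at 30, 100 and 300 mg/kg. Electroshock challenge run 30 min and 4 h after dosing.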

Mus musculus [5] = test: Anticonvulsant activity against intraperitoneal picrotoxin-induced seizure in Albino CF1 mouse at 100 mg/kg, ip after 0.5 hrs; format: functional, organism-based; set-up: dose 100 mg/kg; method in brief: as §1
Mus musculus [6] = test: Anticonvulsant activity against subcutaneous strychnine-induced seizure in Albino CF1 mouse at 100 mg/kg, ip after 4 hrs; format: functional, organism-based; set-up: dose 100 mg/kg; method in brief: as §2
Mus musculus [7] = test: Anticonvulsant activity against subcutaneous strychnine-induced seizure in Albino CF1 mouse at 100 mg/kg, ip after 0.5 hrs; format: functional, organism-based; set-up: dose 100 mg/kg; method in brief: as §2
Mus musculus [8] = test: Anticonvulsant activity against subcutaneous pentylenetetrazole-induced seizure in Albino CF1 mouse at 300 mg/kg, ip after 0.5 hrs; format: functional, organism-based; set-up: dose 300 mg/kg; method in brief: as §2
Mus musculus [9] = test: Neurotoxicity in Albino CF1 mouse at 300 mg/kg, ip after 4 hrs by Rotarod test; format: toxicity, organism-based; set-up: dose 300 mg/kg, route intraperitoneal; conditions: in vivo; method in brief: as §3
Mus musculus [10] = test: Anticonvulsant activity against subcutaneous strychnine-induced seizure in Albino CF1 mouse at 300 mg/kg, ip after 0.5 hrs; format: functional, organism-based; set-up: dose 300 mg/kg; method in brief: as §2
Mus musculus [11] = test: Anticonvulsant activity against intraperitoneal picrotoxin-induced seizure in Albino CF1 mouse at 300 mg/kg, ip after 4 hrs; format: functional, organism-based; set-up: dose 300 mg/kg; method in brief: as §1
Mus musculus [12] = test: Anticonvulsant activity against intraperitoneal picrotoxin-induced seizure in Albino CF1 mouse at 300 mg/kg, ip after 0.5 hrs; format: functional, organism-based; set-up: dose 300 mg/kg; method in brief: as §1
Mus musculus [13] = test: Anticonvulsant activity against subcutaneous strychnine-induced seizure in Albino CF1 mouse at 300 mg/kg, ip after 4 hrs; format: functional, organism-based; set-up: dose 300 mg/kg; method in brief: as §2
Mus musculus [14] = test: Neurotoxicity in Albino CF1 mouse at 100 mg/kg, ip after 0.5 hrs by Rotarod test; format: toxicity, organism-based; set-up: dose 100 mg/kg, route intraperitoneal; conditions: in vivo; method in brief: as §3
Mus musculus [15] = test: Neurotoxicity in Albino CF1 mouse at 100 mg/kg, ip after 4 hrs by Rotarod test; format: toxicity, organism-based; set-up: dose 100 mg/kg, route intraperitoneal; conditions: in vivo; method in brief: as §3
Mus musculus [16] = test: Anticonvulsant activity against subcutaneous pentylenetetrazole-induced seizure in Albino CF1 mouse at 30 mg/kg, ip after 0.5 hrs; format: functional, organism-based; set-up: dose 30 mg/kg; method in brief: as §2
Mus musculus [17] = test: Anticonvulsant activity against subcutaneous pentylenetetrazole-induced seizure in Albino CF1 mouse at 30 mg/kg, ip after 4 hrs; format: functional, organism-based; set-up: dose 30 mg/kg; method in brief: as §2

Row | SMILES | Activity (Mus musculus [1]) | Activity (Mus musculus [2]) | Activity (Mus musculus [3]) | Activity (Mus musculus [4]) | Activity (Mus musculus [5]) | Activity (Mus musculus [6]) | Activity (Mus musculus [7]) | Activity (Mus musculus [8]) | Activity (Mus musculus [9]) | Activity (Mus musculus [10]) | Activity (Mus musculus [11]) | Activity (Mus musculus [12]) | Activity (Mus musculus [13]) | Activity (Mus musculus [14]) | Activity (Mus musculus [15]) | Activity (Mus musculus [16]) | Activity (Mus musculus [17])
1 | C/C(=N/NC(=O)CCCN1C(=O)c2ccccc2C1=O)c1ccccc1 | Active | inactive | Not Active | inactive | Active | Active | Active | inactive | Not Active | – | – | – | – | – | – | – | –
2 | COc1cc(/C=N\NC(=O)CCCN2C(=O)c3ccccc3C2=O)ccc1O | – | inactive | Not Active | inactive | – | – | – | inactive | Not Active | inactive | inactive | Active | inactive | – | – | – | –
3 | O=C(CCCN1C(=O)c2ccccc2C1=O)N/N=C\c1ccccc1O | – | inactive | Not Active | inactive | – | – | – | inactive | Not Active | inactive | inactive | Active | inactive | – | – | – | –
4 | O=C1NC(=O)C(c2ccccc2)(c2ccccc2)N1 [PHENYTOIN] | – | inactive | – | inactive | – | – | – | inactive | – | inactive | inactive | inactive | inactive | Active | Active | – | –
5 | O=C(CCCN1C(=O)c2ccccc2C1=O)N/N=C\c1ccccc1 | Active | inactive | Not Active | inactive | Active | Active | Active | inactive | Not Active | – | – | – | – | – | – | – | –
6 | C/C(=N/NC(=O)CCCN1C(=O)c2ccccc2C1=O)c1ccc([N+](=O)[O-])cc1 | – | inactive | Active | inactive | – | – | Active | inactive | Not Active | – | inactive | Active | inactive | – | – | – | –
7 | O=C(CCCN1C(=O)c2ccccc2C1=O)Nc1ccccc1C(F)(F)F | – | inactive | Not Active | inactive | – | – | – | inactive | Active | Active | inactive | Active | inactive | – | – | – | –
8 | C/C(=N/NC(=O)CCCN1C(=O)c2ccccc2C1=O)c1ccc(C)cc1 | – | inactive | – | inactive | – | – | – | – | Not Active | inactive | inactive | Active | inactive | Active | – | Active | –
9 | O=C(CCCN1C(=O)c2ccccc2C1=O)N/N=C\c1cccc([N+](=O)[O-])c1 | – | inactive | Not Active | inactive | – | – | – | Active | Not Active | inactive | inactive | Active | inactive | – | – | – | –
10 | C/C(=N/NC(=O)CCCN1C(=O)c2ccccc2C1=O)c1ccccc1O | – | inactive | Not Active | inactive | Active | Active | Active | inactive | Not Active | – | Active | – | – | – | – | – | –
11 | O=C(CCCN1C(=O)c2ccccc2C1=O)Nc1cccc(F)c1 | – | inactive | Active | inactive | – | – | – | inactive | Not Active | Active | Active | Active | Active | – | – | – | –
12 | Cc1ccc(NC(=O)CCCN2C(=O)c3ccccc3C2=O)c(C)c1 | – | – | Active | inactive | – | – | – | inactive | Active | inactive | inactive | Active | inactive | – | – | – | Active
13 | O=C(CCCN1C(=O)c2ccccc2C1=O)Nc1ccccc1Br | – | inactive | Not Active | inactive | Active | – | – | inactive | Not Active | inactive | Active | – | inactive | – | – | – | –
14 | Cc1ccc(NC(=O)CCCN2C(=O)c3ccccc3C2=O)cc1 | – | inactive | Not Active | inactive | – | – | – | inactive | Active | Active | inactive | Active | inactive | – | – | – | –
15 | Cc1c(Cl)cccc1NC(=O)CCCN1C(=O)c2ccccc2C1=O | – | – | Active | inactive | Active | – | – | Active | – | Active | Active | – | inactive | – | Active | – | Active
16 | Cc1ccc(C)c(NC(=O)CCCN2C(=O)c3ccccc3C2=O)c1 | – | inactive | – | inactive | – | – | – | inactive | Active | Active | inactive | Active | Active | Active | – | – | –
17 | C/C(=N/NC(=O)CCCN1C(=O)c2ccccc2C1=O)c1ccc(O)cc1 | – | inactive | Not Active | inactive | Active | – | Active | inactive | Not Active | – | inactive | – | inactive | – | – | – | –
18 | C/C(=N/NC(=O)CCCN1C(=O)c2ccccc2C1=O)c1cccc(N)c1 | – | inactive | Not Active | inactive | – | – | – | inactive | Not Active | inactive | inactive | inactive | inactive | – | – | – | –
19 | CC/C(C)=N/NC(=O)CCCN1C(=O)c2ccccc2C1=O | – | inactive | Not Active | inactive | – | – | – | inactive | Not Active | inactive | inactive | Active | inactive | – | – | – | –
20 | O=C(CCCN1C(=O)c2ccccc2C1=O)NN=C(c1ccccc1)c1ccccc1 | – | inactive | Not Active | inactive | – | – | – | inactive | Not Active | inactive | inactive | Active | inactive | – | – | – | –
21 | O=C(CCCN1C(=O)c2ccccc2C1=O)N/N=C\c1ccc([N+](=O)[O-])cc1 | – | inactive | Not Active | inactive | – | – | – | inactive | Not Active | inactive | inactive | inactive | inactive | – | – | – | –
22 | CCC1(C)CC(=O)NC1=O (stereo not drawn) [ETHOSUXIMIDE] | – | inactive | Not Active | inactive | – | – | – | Active | Not Active | inactive | inactive | inactive | inactive | – | – | – | –
